Assay outcomes (PubChem)
Sampled rows, rich in hits. Any-hit rate of the full collection: about 3.5%.
RGS4 pot = RGS4 potentiators or activators, primary screen, cell-based, HEK293 M3R inducible RGS4, calcium flux; carbachol calcium flux Fluo4; hits give low values; B-score at 10 µM; 0.92% of 310,000 active;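 active = B-score of the integrated calcium signal more than 4 SD below the library mean, with starting fluorescence not abnormally high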;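 note: negative B-score means reduced calcium response which marks RGS4 activation or potentiation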
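Also added: carbachol at ECmax as muscarinic agonist stimulus; Assay system: HEK293 cells with stable M3R and inducible RGS4; Timing: overnight RGS4 induction, 30 min dye load 37 °C, 20 min compound RT; Measured by: Fluo4-AM (2 µM) calcium-flux fluorescence, kinetic read.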
RGS4 inh = RGS4 inhibitors, primary screen, cell-based, HEK293 M3R inducible RGS4, calcium flux; Regulator of G-protein signaling 4 (Homo sapiens), P49798; Fluo-4 calcium flux; hits give high values; triggered by carbachol at its EC20; B-score at 10 µM; 0.45% of 310,000 active;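 active = B-score, a plate-corrected calcium signal, over three deviations above library mean, with baseline fluorescence within five deviations of library mean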;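 note: RGS4 expression induced by doxycycline in cells with stable M3 receptor; B-score is computed from the integrated fluorescence ratio over baseline after carbachol; higher B-score means a larger calcium signal and so more RGS4 inhibition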
Target sequence (P49798 whole entry, looked up): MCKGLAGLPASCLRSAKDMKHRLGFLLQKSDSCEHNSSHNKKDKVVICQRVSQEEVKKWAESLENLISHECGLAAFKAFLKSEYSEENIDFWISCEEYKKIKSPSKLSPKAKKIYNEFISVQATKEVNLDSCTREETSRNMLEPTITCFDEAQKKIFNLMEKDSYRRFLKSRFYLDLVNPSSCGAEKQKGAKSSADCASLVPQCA
MrgX1 ag = agonists of human MrgX1 receptor, primary screen, HEK293 cells, Fluo-4 calcium flux. Mas-related G-protein coupled receptor member X1 (Homo sapiens), Q96LB2. Fluo-4 calcium fluorescence, agonist mode; hits give high values. B-score at 10 µM. 0.44% of 310,000 active. AID 588627, 2011;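 active = calcium response B-score plate-corrected fluorescence ratio at least 3 library SD, with starting fluorescence B-score inside 5 SD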
Target sequence (Q96LB2 whole entry, looked up): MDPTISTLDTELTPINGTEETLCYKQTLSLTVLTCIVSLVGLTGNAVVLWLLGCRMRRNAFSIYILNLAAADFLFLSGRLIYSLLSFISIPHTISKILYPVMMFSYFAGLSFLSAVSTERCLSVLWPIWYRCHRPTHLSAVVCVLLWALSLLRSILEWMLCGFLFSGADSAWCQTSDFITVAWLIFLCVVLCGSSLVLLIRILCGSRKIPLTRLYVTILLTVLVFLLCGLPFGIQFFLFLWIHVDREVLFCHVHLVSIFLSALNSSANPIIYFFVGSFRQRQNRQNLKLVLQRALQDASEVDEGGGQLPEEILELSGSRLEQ
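Test system: Stable human MrgX1 HEK293 cell line | Schedule: Overnight plating before 1 h dye loading | Read-out basis: Baseline-normalised fluorescence change ratio, B-scored | Detection: Kinetic calcium dye fluorescence, Fluo-4 NW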
MrgX1 allo act = positive allosteric modulators of MrgX1, primary screen, HEK293 cells, Fluo-4 calcium flux; Mas-related G-protein coupled receptor member X1 (Homo sapiens), Q96LB2; FDSS; hits give high values; B-score at 10 µM; 0.63% of 310,000 active;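 active = plate-corrected calcium response at least 3 library SD above typical, normal starting fluorescence, not activating the receptor alone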;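 note: compound read alongside a low EC10 to EC30 dose of BAM8-22 agonist; peak minus trough fluorescence over baseline measured at the second addition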
MrgX1 antagonist = antagonists of human MrgX1 receptor, primary screen, HEK293 cells, Fluo-4 calcium flux; Mas-related G-protein coupled receptor member X1 (Homo sapiens), Q96LB2; BAM8-22 antagonism; hits give low values; B-score at 10 µM; 1.3% of 310,000 active;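 active = calcium-response B-score plate-corrected more than 3 library SD below zero, starting fluorescence within 5 deviations, no agonist response on first addition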;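 note: peak minus trough fluorescence over baseline after final BAM8-22 challenge near maximal dose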
RGS4 inh valid = enhanced carbachol calcium response, M3R/RGS4 cells, RGS4 inhibitor project, cell-based, validation screen, HEK293 M3R/RGS4, calcium flux | shares compounds with RGS4 inh | 65% of 1,700 active | carbachol calcium Fluo-4 fluorescence; carbachol added at its EC20; 0 = buffer wells, 100 = carbachol control | calcium response, % at 10 µM;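 active = duplicate-averaged calcium response above the buffer-only control mean plus 5 SD of those controls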;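 note: integrated fluorescence ratio F max minus min over baseline F0; higher response in RGS4-induced cells means RGS4 inhibition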
RGS4 uninduced = carbachol calcium response in non-induced M3R cells, confirmation, counter-screen for RGS4 inhibitor project, cell-based, HEK293 M3R; shares compounds with RGS4 inh; carbachol calcium Fluo-4; submaximal (EC20) carbachol stimulus; buffer wells 0%, carbachol control wells 100%; activity (percent), % at 10 µM; 20% of 1,900 active; AID 493000, 2010; call rule not given here;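 note: RGS4 induction absent so cells express M3R without RGS4; higher means more calcium signal and flags a non-specific hit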
RGS4 inh ctr2 = second RGS4 inhibitor counter-screen in uninduced cells lacking carbachol | shares compounds with RGS4 inh | calcium response (agonist-mode artifact), % at 10 µM | 22% of 1,900 active | AID 493001 | HEK293 M3R/RGS4 non-induced, Fluo-4 calcium, no carbachol; normalised: buffer wells 0%, carbachol wells 100%;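 active = duplicate-averaged calcium rise in uninduced cells above buffer wells' mean plus 5 SD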
* hit, by the source's call.

For CCc1cccc(CC)c1NC(=S)NCCc1c(C)[nH]c2ccc(C)cc12 the results were RGS4 pot inactive, RGS4 inh inactive, MrgX1 ag inactive, MrgX1 allo act inactive, MrgX1 antagonist inactive, RGS4 uninduced inactive and RGS4 inh ctr2 inactive.
For CCCN(CCC)Cc1c(C(=O)N/N=C/c2c[nH]c3ccccc23)nnn1-c1nonc1N the results were RGS4 pot inactive, RGS4 inh inactive, MrgX1 ag inactive, MrgX1 allo act inactive and MrgX1 antagonist inactive.
For Cc1ccc(/C=N/NC(=O)Cc2c[nH]c3ccccc23)c(C)c1 the results were RGS4 pot inactive, RGS4 inh 6.9*, MrgX1 ag inactive, MrgX1 allo act inactive, MrgX1 antagonist inactive, RGS4 inh valid 31%*, RGS4 uninduced inactive and RGS4 inh ctr2 42%*.
CCOc1nc(Nc2ccc(OC)cc2)nc(OCC)n1 was read as RGS4 pot inactive, RGS4 inh inactive, MrgX1 ag inactive, MrgX1 allo act inactive and MrgX1 antagonist inactive.
O=C1NC(=S)S/C1=C\c1coc2ccc(O)cc2c1=O was read as RGS4 pot inactive, RGS4 inh 6.3*, MrgX1 ag inactive, MrgX1 allo act inactive, MrgX1 antagonist inactive, RGS4 inh valid 26%*, RGS4 uninduced 65%* and RGS4 inh ctr2 inactive.
`N#C/C(=C/c1ccc([N+](=O)[O-])cc1)C(N)=O` gave RGS4 pot inactive, RGS4 inh 6.4*, MrgX1 ag inactive, MrgX1 allo act inactive, MrgX1 antagonist inactive, RGS4 inh valid 36%*, RGS4 uninduced 36%* and RGS4 inh ctr2 15%*.
`O=C(O)COc1ccc(/C=C2/SC(=S)N(Cc3ccccc3)C2=O)cc1` gave RGS4 pot inactive, RGS4 inh inactive, MrgX1 ag inactive, MrgX1 allo act inactive, MrgX1 antagonist inactive, RGS4 uninduced 42%* and RGS4 inh ctr2 inactive.
`Cc1ccc(-c2cc(C(F)F)nc(NCc3cccnc3)n2)cc1` gave RGS4 pot inactive, RGS4 inh 7.7*, MrgX1 ag inactive, MrgX1 allo act inactive, MrgX1 antagonist inactive, RGS4 inh valid inactive, RGS4 uninduced inactive and RGS4 inh ctr2 inactive.
Screening CCc1nonc1NC(=O)COc1cc(C)c(Cl)c(C)c1 returned RGS4 pot inactive, RGS4 inh inactive, MrgX1 ag inactive, MrgX1 allo act inactive and MrgX1 antagonist inactive.
For Cc1noc(/C=C/c2ccccn2)c1[N+](=O)[O-] the results were RGS4 pot inactive, RGS4 inh 6.8*, MrgX1 ag inactive, MrgX1 allo act inactive, MrgX1 antagonist inactive, RGS4 inh valid 27%*, RGS4 uninduced 30%* and RGS4 inh ctr2 inactive.
For COc1ccc(-c2c(-c3ccc(O)cc3O)n[nH]c2C(F)(F)F)cc1 the results were RGS4 pot inactive, RGS4 inh 10*, MrgX1 ag inactive, MrgX1 allo act inactive, MrgX1 antagonist inactive, RGS4 inh valid 35%*, RGS4 uninduced 35%* and RGS4 inh ctr2 20%*.
Cc1[nH]nc2c1C(c1ccc(-c3ccccc3C#N)o1)C(C#N)=C(N)O2 (stereo unspecified) was read as RGS4 pot inactive, RGS4 inh 9.8*, MrgX1 ag inactive, MrgX1 allo act inactive, MrgX1 antagonist inactive, RGS4 inh valid 24%*, RGS4 uninduced inactive and RGS4 inh ctr2 8.5%*.
Screening CCOC(=O)[C@@H]1[C@H]2COc3ccc(Br)cc3[C@@H]2N2C(=O)N(c3cccc(Cl)c3)C(=O)[C@]12C returned RGS4 pot inactive, RGS4 inh inactive, MrgX1 ag inactive, MrgX1 allo act inactive, MrgX1 antagonist inactive, RGS4 inh valid inactive, RGS4 uninduced inactive and RGS4 inh ctr2 inactive.
N#CC(=NCc1cccnc1)C1=C(O)c2ccccc2C1=O was read as RGS4 pot inactive, RGS4 inh inactive, MrgX1 ag inactive, MrgX1 allo act inactive and MrgX1 antagonist inactive.
`COCCN1Cc2cccc(C(=O)Nc3cccnc3)c2C1=O` gave MrgX1 ag inactive, MrgX1 allo act inactive and MrgX1 antagonist inactive.
Screening COCCOC(=O)/C(=C/c1ccc(OC(=O)c2ccccc2)cc1)C(C)=O returned RGS4 pot inactive, RGS4 inh 15*, MrgX1 ag 31*, MrgX1 allo act inactive, MrgX1 antagonist inactive, RGS4 inh valid 82%*, RGS4 uninduced inactive and RGS4 inh ctr2 16%*.
For CCOc1c(Cl)cc(CNc2ccc(N3CCCC3)cc2)cc1OC the results were RGS4 pot inactive, RGS4 inh 5.7*, RGS4 inh valid 18%*, RGS4 uninduced inactive and RGS4 inh ctr2 inactive.
`CCCCCC1(C(=O)OCC)CC(CSC(=N)N)OC1=O` (stereo unspecified) gave RGS4 pot inactive, RGS4 inh inactive, MrgX1 ag inactive, MrgX1 allo act inactive and MrgX1 antagonist inactive.
`COc1cccc(/C=N/NC(=O)CSc2ccccc2C)c1OC` gave RGS4 pot inactive, RGS4 inh inactive, MrgX1 ag inactive, MrgX1 allo act inactive, MrgX1 antagonist inactive, RGS4 inh valid inactive, RGS4 uninduced inactive and RGS4 inh ctr2 inactive.
`Cc1cc(NC(=O)CC2CCCC2)ccc1Br` gave RGS4 pot inactive, RGS4 inh inactive, MrgX1 ag inactive, MrgX1 allo act inactive and MrgX1 antagonist inactive.
Screening COc1cc(/C=C(/C(=O)c2cccs2)c2nc3ccccc3[nH]2)ccc1O returned RGS4 pot inactive, RGS4 inh 9.2*, MrgX1 ag inactive, MrgX1 allo act inactive, MrgX1 antagonist inactive, RGS4 inh valid 18%*, RGS4 uninduced inactive and RGS4 inh ctr2 inactive.
Screening O=C(O)CN1C(=O)C(=O)N(Cc2ccccc2F)C1=O returned RGS4 pot inactive, RGS4 inh inactive, MrgX1 ag inactive, MrgX1 allo act inactive and MrgX1 antagonist inactive.
`O=C(/C=C/c1cccc(Cl)c1)c1ccc([N+](=O)[O-])o1` gave RGS4 pot inactive, RGS4 inh 14*, MrgX1 ag inactive, MrgX1 allo act inactive, MrgX1 antagonist inactive, RGS4 inh valid 18%*, RGS4 uninduced 34%* and RGS4 inh ctr2 7.0%*.
